Results reported in ChEMBL document CHEMBL1255300, “Pharmacodynamics of the antibacterial effect and emergence of resistance to tomopenem, formerly RO4908463/CS-023, in an in vitro pharmacokinetic model of Staphylococcus aureus infection” (Antimicrob Agents Chemother, 2008).
≈ marks a conversion by molar mass, not a printed value. Calls of active or inactive are those of the source. The rule behind the calls is not given here.

Legend:
[1] = system: Serum; experiment: Drug level in human serum at 700 mg; assay type: ADME, cell-free
[2] = system: Staphylococcus aureus; experiment: AUBKC (0 to 48 hrs) in methicillin-resistant Staphylococcus aureus 33921 infected in in vitro pharmacokinetic model at 750 mg, iv every 8 hrs using 10^6 CFU/ml inoculum; assay type: functional
In short: (§1)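 Single-compartment dilutional in vitro PK model at 37°C in 10% Mueller-Hinton broth, stirred, flow 132 ml/h. […] Inoculum 10^6 CFU/ml added 45 min before dosing, or 10^8 CFU/ml run overnight. Viable counts with β-lactamase neutralisation. AUBKC by log-linear trapezoidal rule, at least triplicate.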

[3] = system: Staphylococcus aureus; experiment: Antibacterial activity against methicillin-resistant Staphylococcus aureus 33820 by broth dilution method; assay type: functional
In short: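 Standard CLSI broth dilution MIC.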

[4] = system: Staphylococcus aureus; experiment: T>MIC in methicillin-resistant Staphylococcus aureus 33815 infected in vitro pharmacokinetic model at 750 mg, iv every 8 hrs; assay type: functional
[5] = system: Staphylococcus aureus; experiment: Antibacterial activity against methicillin-resistant Staphylococcus aureus 33922 by broth dilution method; assay type: functional
[6] = system: Staphylococcus aureus; experiment: Antibacterial activity against methicillin-resistant Staphylococcus aureus 33820 infected in in vitro pharmacokinetic model assessed as reduction in viable count at 750 mg, iv every 8 hrs measured after 24 hrs using 10^6 CFU/ml inoculum; assay type: functional
In short: (§2)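 Single-compartment dilutional in vitro PK model, 37°C, stirred, in 10% Mueller-Hinton broth. […] Inoculum 10^6 CFU/ml from a 24-h plate culture was added 45 min before dosing. Viable counts by spiral plating on nutrient agar with β-lactamase neutralization. Log change was taken from time 0; detection limit 10^2 CFU/ml; at least triplicate.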

[7] = system: Staphylococcus aureus; experiment: Antibacterial activity against methicillin-resistant Staphylococcus aureus 33815 infected in in vitro pharmacokinetic model assessed as reduction in viable count at 750 mg, iv every 8 hrs measured after 48 hrs using 10^6 CFU/ml inoculum; assay type: functional; in short: as §2
[8] = system: Staphylococcus aureus; experiment: AUBKC (0 to 24 hrs) in methicillin-resistant Staphylococcus aureus 33829 infected in in vitro pharmacokinetic model at 750 mg, iv every 8 hrs using 10^6 CFU/ml inoculum; assay type: functional; in short: as §1
[9] = system: Staphylococcus aureus; experiment: Antibacterial activity against methicillin-sensitive Staphylococcus aureus; assay type: functional
[10] = system: Staphylococcus aureus; experiment: Antibacterial activity against methicillin-resistant Staphylococcus aureus 33815 in in vitro pharmacokinetic model assessed as viable count at 4 times of MIC; assay type: functional
In short: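 Preexposure population analysis profile: model sample at time zero plated on nutrient agar with tomopenem at multiples of the MIC. Growth counted as log CFU/ml, detection limit 2 log10.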

[11] = system: Staphylococcus aureus; experiment: T>MIC for static effect in methicillin-resistant Staphylococcus aureus 33820 in in vitro pharmacokinetic model after 24 hrs using 10^6 CFU/ml inoculum; assay type: functional
[12] = system: Staphylococcus aureus; experiment: AUBKC (0 to 24 hrs) in methicillin-sensitive Staphylococcus aureus 5956 infected in in vitro pharmacokinetic model at 1500 mg, iv every 8 hrs using 10^6 CFU/ml inoculum; assay type: functional
[13] = system: Staphylococcus aureus; experiment: T>MIC for 1-log drop in count in methicillin-resistant Staphylococcus aureus 33829 in in vitro pharmacokinetic model after 24 hrs using 10^6 CFU/ml inoculum; assay type: functional
[14] = system: Staphylococcus aureus; experiment: T>MIC for 3-log drop in count in methicillin-sensitive Staphylococcus aureus 5956 in in vitro pharmacokinetic model after 24 hrs using 10^6 CFU/ml inoculum; assay type: functional
In short: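 Dose-ranging: 7–13 simulated regimens per strain giving T>MIC of 0–100% (MIC from 10% MHB), at 106 or 10^8 CFU/ml as stated.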

[15] = system: Staphylococcus aureus; experiment: Antibacterial activity against methicillin-resistant Staphylococcus aureus 33820 infected in in vitro pharmacokinetic model assessed as reduction in viable count at 750 mg, iv every 8 hrs measured after 12 hrs using 10^6 CFU/ml inoculum; assay type: functional; in short: as §2
[16] = system: Staphylococcus aureus; experiment: Antibacterial activity against methicillin-resistant Staphylococcus aureus 33827 infected in in vitro pharmacokinetic model assessed as time required to 99.9% killing at 750 mg, iv every 8 hrs using 10^6 CFU/ml inoculum; assay type: functional
In short: (§3)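 Single-compartment dilutional in vitro PK model, 10% Mueller-Hinton broth, 37°C, stirred, dilution 132 ml/h. […] Inoculum 10^6 CFU/ml (added 45 min pre-dose) or 10^8 CFU/ml (run overnight). Viable counts by spiral plating, beta-lactamase neutralization, detection limit 10^2 CFU/ml. At least triplicate.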

[17] = system: Staphylococcus aureus; experiment: T>MIC for 3-log drop in count in methicillin-resistant Staphylococcus aureus 33815 in in vitro pharmacokinetic model after 24 hrs using 10^6 CFU/ml inoculum; assay type: functional
[18] = system: Staphylococcus aureus; experiment: Antibacterial activity against methicillin-resistant Staphylococcus aureus 33827 infected in in vitro pharmacokinetic model assessed as reduction in viable count at 1500 mg, iv every 8 hrs measured after 48 hrs using 10^6 CFU/ml inoculum; assay type: functional; in short: as §3
[19] = system: Staphylococcus aureus; experiment: Antibacterial activity against methicillin-resistant Staphylococcus aureus 33815 infected in in vitro pharmacokinetic model assessed as reduction in viable count at 1500 mg, iv every 8 hrs measured after 36 hrs using 10^6 CFU/ml inoculum; assay type: functional; in short: as §2
[20] = system: Staphylococcus aureus; experiment: Antibacterial activity against methicillin-resistant Staphylococcus aureus 33827 infected in in vitro pharmacokinetic model assessed as reduction in viable count at 750 mg, iv every 8 hrs measured after 12 hrs using 10^8 CFU/ml inoculum; assay type: functional; in short: as §3
[21] = system: Staphylococcus aureus; experiment: T>MIC for static effect in methicillin-resistant Staphylococcus aureus 33827 in in vitro pharmacokinetic model after 24 hrs using 10^6 CFU/ml inoculum; assay type: functional
[22] = system: Staphylococcus aureus; experiment: T>MIC for 2-log drop in count in methicillin-resistant Staphylococcus aureus 33827 in in vitro pharmacokinetic model after 24 hrs using 10^8 CFU/ml inoculum; assay type: functional
[23] = system: Staphylococcus aureus; experiment: Antibacterial activity against methicillin-resistant Staphylococcus aureus 33922 in in vitro pharmacokinetic model assessed as viable count at 2 times of MIC; assay type: functional
[24] = system: Staphylococcus aureus; experiment: Antibacterial activity against methicillin-resistant Staphylococcus aureus 33922 infected in in vitro pharmacokinetic model assessed as reduction in viable count at 750 mg, iv every 8 hrs measured after 36 hrs using 10^8 CFU/ml inoculum; assay type: functional
[25] = system: Staphylococcus aureus; experiment: Antibacterial activity against methicillin-resistant Staphylococcus aureus 33820 assessed as viable count at 4 times of MIC after 48 hrs using 10^6 CFU/ml inoculum; assay type: functional, organism-based
[26] = system: Staphylococcus aureus; experiment: Antibacterial activity against methicillin-resistant Staphylococcus aureus 33922 infected in in vitro pharmacokinetic model assessed as reduction in viable count at 1500 mg, iv every 8 hrs measured after 24 hrs using 10^6 CFU/ml inoculum; assay type: functional
[27] = system: Staphylococcus aureus; experiment: Antibacterial activity against methicillin-resistant Staphylococcus aureus 33829 assessed as viable count at 2 times of MIC after 24 hrs using 10^6 CFU/ml inoculum; assay type: functional, organism-based
[28] = system: Staphylococcus aureus; experiment: Antibacterial activity against methicillin-resistant Staphylococcus aureus 33815 infected in in vitro pharmacokinetic model assessed as reduction in viable count at 1500 mg, iv every 8 hrs measured after 48 hrs using 10^8 CFU/ml inoculum; assay type: functional
In short: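 PK model at 37°C in 10% MHB. […] A 0.5 McFarland suspension (1 ml) was added and the model run overnight to reach 10^8 CFU/ml before dosing. Counts were spiral-plated on nutrient agar with β-lactamase. Change in log CFU/ml was measured from time 0; at least triplicate.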

In the case of `C[C@@H](O)[C@H]1C(=O)N2C(C(=O)O)=C(S[C@H]3C[C@@H](C(=O)N4CC[C@H](NC(=O)CNC(=N)N)C4)N(C)C3)[C@H](C)[C@H]12` [TOMOPENEM], the Drug uptake [1] is reported as 44 mg/L, the AUBC [2] is reported as 41 log10CFU/ml.hr and the MIC [3] is reported as 16 µg/mL (≈ 29.8 µM). For the same molecule, the “fT>MIC” value [4] was 73%, the MIC [5] was 0.5 µg/mL (≈ 0.93 µM) and the log10CFU/ml [6] was 4.2. It also gave a log10CFU/ml [7] of 4.2, an AUBC [8] of 25 log10CFU/ml.hr and an MIC50 [9] of 0.12 µg/mL (≈ 0.223 µM). The MIC90 [9] was 0.12 µg/mL (≈ 0.223 µM), the log10CFU/ml [10] was less than 2 and the “fT>MIC” value [11] was 5.9%. For the same molecule, the AUBC [12] was 22.7 log10CFU/ml.hr, the “fT>MIC” value [13] was 16.8% and the “fT>MIC” value [14] was 10.1%. For the same molecule, the log10CFU/ml [15] was 3.9, the Time [16] was 7 h and the “fT>MIC” value [17] was 17.1%. It also gave a log10CFU/ml [18] of 3.6, a log10CFU/ml [19] of 4.2 and a log10CFU/ml [20] of 3.8. For the same molecule, the “fT>MIC” value [21] was 15.4%, the “fT>MIC” value [22] was 39.6% and the log10CFU/ml [23] was 8.3. The log10CFU/ml [24] was 5.5, the Activity [25] was “Active” and the log10CFU/ml [26] was 4.2. For the same molecule, the Activity [27] was “inactive” and the log10CFU/ml [28] was 3.9.
